Data set [1] deals with VIE (5 strains), ATCC® MP-1™ panel. Put plainly: MIC, extended VIE panel. The data set is classed as cell-based, Enterococci. The conditions noted are these: range over 5 strains, broth microdilution, 37 °C, 20 h.
Data set [2] has as its system MurJ. Put plainly: Native mass spectrometry, direct binding to MurJ. Conditions: 3 µM compound added to MurJ. In a few lines: (§1)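 Purified MurJ was buffer-exchanged into 200 mM ammonium acetate pH 8.0 with 2× critical micelle concentration LDAO and infused via gold-coated capillaries. Settings were capillary 1.1 kV, m/z 1,000–20,000, S-lens RF 100%, HCD 200 V, trapping gas 7.5, 200 °C, resolution 12,500, noise level 3, and no in-source dissociation.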

Data set [3] relates to MurJ:lipid II complex. In words: Native mass spectrometry, MurJ:lipid II complex. In kind it is binding. Conditions: 5 µM MurJ with 3 µM lipid II, then 7 µM compound. In a few lines:
as §1

Data set [4] has as its system peptidoglycan precursors D-Ala-D-Lac. The conditions noted are these: remodeling of peptidoglycan precursors from D-Ala-D-Ala to D-Ala-D-Lac; cited from earlier work.
For data set [5], the system named is HEK293 cells. In words: MTT viability assay, HEK293. Conditions: 500 μg/mL, 48 h, relative to 1% (v/v) DMSO vehicle control; n = 3. In kind it is cell-based, human. In a few lines:
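HEK293 cells were kept in DMEM with 10% (v/v) FBS, 1% (v/v) penicillin/streptomycin and 4.5 g/L glucose at 37 °C, 5% CO2, passaged tri-weekly. MTT viability was measured after test compound at 500 μg/mL and normalized to 1% (v/v) DMSO vehicle. The positive control was the cytotoxic peptide NaD1 at 50 μM. Three technical replicates were run, with unpaired two-tailed Student's t tests.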
A general note: Tetrazolium assays rely on reduction of a dye to a coloured formazan, in cell work by metabolically active cells.

The target of data set [6] is acetyl-Lys-D-Ala-D-Lac. Put plainly: Microscale thermophoresis binding, D-Ala-D-Lac tripeptide. Conditions: MST, fluorescently labeled tripeptide, 25 °C; N = 3, ±S.D.; n.b.: no binding. In a few lines: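 The tripeptide was labelled with an amine-reactive red NHS dye and mixed 1:1 with aqueous test compound (final 200 μM to 6.1 nM). Mixtures were incubated 5 min at 25 °C and read at 25 °C with 20% LED and 20% IR laser power (30 s on, 5 s off). The thermophoresis + T-jump signal from three independent runs was fitted to a single-site binding model.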

In the case of `CN[C@H](CC(C)C)C(=O)N[C@H]1C(=O)N[C@@H](CC(N)=O)C(=O)N[C@H]2C(=O)N[C@H]3C(=O)N[C@H](C(=O)N[C@H](C(=O)O)c4cc(O)cc(O)c4-c4cc3ccc4O)[C@H](O)c3ccc(c(Cl)c3)Oc3cc2cc(c3O[C@@H]2O[C@H](CO)[C@@H](O)[C@H](O)[C@H]2O[C@H]2C[C@](C)(N)[C@H](O)[C@H](C)O2)Oc2ccc(cc2Cl)[C@H]1O` [Vancomycin], the “MIC, VIE (5 strains)” value in data set [1] fell in the range of 8 to 16 µg/mL. Further, in data set [2], the “Direct binding to MurJ (native mass spectra)” value is “no binding was observed”. Moreover, the “Ternary complex formation with MurJ:lipid II (native mass spectra)” value in data set [3] is recorded as “expected ternary complex was formed”. The “Reduction of vancomycin binding and antimicrobial activity” value in data set [4] is reported as 1,000 fold. The “Viability of HEK293 cells (MTT)” value in data set [5] was “significant decrease in the viability”. Besides, the “KD, acetyl-Lys-D-Ala-D-Lac” value in data set [6] is “no binding was observed”.

These data come from paper PMC10104512 (Proceedings of the National Academy of Sciences of the …, 2023).
